Screening data as filed in PubChem BioAssay.
Ecoli rRNA inh = inhibits bacterial ribosomal RNA function over humanized ribosomes. GFP signal change (wild-type ribosome), % (test concentration not listed). E. coli WT GFP vs humanized-ribosome RFP mutants, fluorescence, 24 h; stronger effect = lower value; DMSO median 0, no signal -100. AID 720706. 1.6% of 350,000 active;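 active = significant combined selectivity score with lowered wild-type GFP, culture density cut under 30%, mutant RFP and density less affected; inactive = any of these conditions unmet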
FGF22 binding = FGF22 (human) thermal shift binding; 1.5% of 340,000 active; activity (Tm shift, normalised), % at 9.99 µM; recombinant FGF22 thermal shift, SYPRO orange fluorescence; percent of sucrose octasulfate shift, DMSO zero; Q9HCT0;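 active = mean Tm shift, scaled 0 neutral to 100 positive control, at about 1.3% or above, every replicate too, limit read from the data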
Target sequence (Q9HCT0 whole entry, looked up): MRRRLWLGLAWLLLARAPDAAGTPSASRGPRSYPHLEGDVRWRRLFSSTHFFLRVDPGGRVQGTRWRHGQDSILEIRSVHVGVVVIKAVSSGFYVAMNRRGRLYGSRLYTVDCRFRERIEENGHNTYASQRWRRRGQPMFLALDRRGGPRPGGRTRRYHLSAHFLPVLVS
Env fusion inh = HIV envelope-mediated fusion inhibition. HeLa-JRFL Env/CEM21 cell fusion, luciferase. inhibition, % at 12.3 µM. 1.1% of 360,000 active. AID 651610;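 active = mean replicate inhibition score of at least 50 and every replicate individually at or above 50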;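 also: 0% = plate neutral controls and 100% = maraviroc near 300 nM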
ERAP1 HTS inh = ERAP1 (human) enzyme inhibition; Q9NZ08; recombinant ERAP1, Leu-AMC fluorescence, 60 min; inhibition, % at 10.7 µM; 0.15% of 340,000 active;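 active = mean replicate inhibition of at least 30%, or all replicates individually reaching that 30% level; inactive = mean below 30% and not every replicate reaching it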;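 also: 0% = neutral control wells and 100% = L-leucinethiol positive control wells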
PGC1a acetyl inh = PGC1a acetylation modulation, inhibitor mode | U2OS PGC1a acetylation, AlphaScreen anti-acetyl-lysine; with virally co-expressed GCN5 acetyltransferase | inhibition, % at 15.6 µM | 0.17% of 350,000 active | AID 651687;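 active = every replicate shows inhibition of at least 40%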;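 also: 0% = neutral control wells and 100% = positive control wells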
Cneo AK release = Cryptococcus neoformans lysis via adenylate kinase release; AID 651654; 0.2% of 360,000 active; C. neoformans lysis, adenylate kinase release luminescence, 4 h; normalised: neutral wells 0, clomiphene wells 100; lysis activity, % at 15 µM;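 active = mean lysis activity across replicates of at least 80%, whatever share of replicates individually reach that level; inactive = mean lysis activity below 80%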
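Test system: log-phase Cryptococcus neoformans yeast cells; Quantity: yeast cell density of 5 × 10^6 cells/mL; Buffer or medium: YPD; Doses: single compound concentration per well; Timing: 4 h at 37 °C static, read 1 h later; Measured by: AK luminescence; Read-out basis: lysis from increased AK signal; Control set: Clomiphene as positive control.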
Starred values were filed as active, the others as inactive; [ ] = dose if it differs, or a comment. Sampled rows, rich in hits. Any-hit rate of the full collection: about 3.5%.

How did COc1ccc(C2=CC(=O)CC(C)(C)C2=O)cc1 do in these assays?
Ecoli rRNA inh: 15.5; FGF22 binding: -0.2; Env fusion inh: 11.2

What do the screens show for `C=CCn1c(SCC(=O)NCCc2ccccc2)nc2c([nH]c3ccccc32)c1=O`?
Ecoli rRNA inh: 7.2; FGF22 binding: -0.1; Env fusion inh: 57.5*; ERAP1 HTS inh: -2.1; PGC1a acetyl inh: 5.5; Cneo AK release: -1.5

Results for CCOC(=O)COc1cc2c(C(=O)OCC)c(C)oc2cc1Br ?
Env fusion inh: 24.0; Cneo AK release: 1.1

How did CC(=O)N[C@H]1CC[C@H](CCNC(=O)C2CCCC2)O[C@@H]1CO do in these assays?
Ecoli rRNA inh: -0.4; FGF22 binding: -0.1; Env fusion inh: -14.4[16.7 µM]; ERAP1 HTS inh: -1.5; PGC1a acetyl inh: 1.1; Cneo AK release: -2.7

How did N#C[C@@H]1[C@H](c2ccc(C#CC3CCCCC3)cc2)[C@H](CO)N1C(=O)Cc1ccccn1 do in these assays?
Ecoli rRNA inh: -46.0; FGF22 binding: -0.6; Env fusion inh: 10.5[16.7 µM]; ERAP1 HTS inh: 0.9; PGC1a acetyl inh: 3.3; Cneo AK release: -5.5

What do the screens show for `CC1=C(C(=O)OCc2ccc3c(c2)OCO3)C(c2ccc(F)cc2)NC(=O)N1` (stereo not given)?
Env fusion inh: 99.9*; PGC1a acetyl inh: 36.2; Cneo AK release: 0.2

Results for Cc1ccc(-c2[nH]c3cc(C(=O)NCCCn4ccnc4)ccc3c(=O)c2O)cc1 ?
Ecoli rRNA inh: -20.6*; FGF22 binding: -0.1; Env fusion inh: -7.6; ERAP1 HTS inh: 6.7; PGC1a acetyl inh: -0.4; Cneo AK release: -1.3

Results for CCNC(=S)SCCOc1ccccc1C ?
Ecoli rRNA inh: -33.9*; FGF22 binding: 0.2; Env fusion inh: -28.3; ERAP1 HTS inh: 1.1; Cneo AK release: 5.9

Results for CC1(C)CC(=O)C2=C(C1)N(c1ccc(F)cc1)C(=O)CC2c1ccccc1 (stereo not given) ?
Env fusion inh: inconclusive; PGC1a acetyl inh: 21.9; Cneo AK release: -0.8

How did CC(C)(C)NC(=O)NC(=O)CN1CCN(C(c2ccccc2)c2ccccc2)CC1 do in these assays?
Ecoli rRNA inh: -23.0; FGF22 binding: 43.0*; Env fusion inh: 20.0; ERAP1 HTS inh: 0.3; PGC1a acetyl inh: 5.6

What do the screens show for `O=C(Cn1cnc2ccccc2c1=O)c1ccccc1`?
Env fusion inh: -26.3; PGC1a acetyl inh: 1.0; Cneo AK release: 0.1

Results for O=C(CNCC1CCCO1)Nc1ccc(N2CCCCCC2)cc1 (stereo not given) ?
PGC1a acetyl inh: -6.4; Cneo AK release: 1.3

What do the screens show for `CN(C)c1cccc2c1c(NC(=O)Nc1ccc(Cl)cc1Cl)nn2C`?
Ecoli rRNA inh: 6.1; FGF22 binding: 0.2; Env fusion inh: 13.9; ERAP1 HTS inh: 1.2; PGC1a acetyl inh: -3.2

What do the screens show for `Cc1cc(C)n2nc(C)c(-c3ccccc3)c2n1`?
Ecoli rRNA inh: -4.9; FGF22 binding: 0.0; Env fusion inh: -56.8; ERAP1 HTS inh: 0.4

Results for CN(C)C(CNc1ncnc2sc3c(c12)CCCCC3)c1ccco1 (stereo not given) ?
Ecoli rRNA inh: -38.3*; FGF22 binding: 0.6; Env fusion inh: 12.3; ERAP1 HTS inh: 4.3; PGC1a acetyl inh: -1.0

What do the screens show for `C[C@H](CO)N1C[C@H](C)[C@@H](CN(C)C(=O)Cc2ccccn2)Oc2cc(C#C[C@@H](C)O)ccc2S1(=O)=O`?
Ecoli rRNA inh: 2.2; FGF22 binding: 0.0; Env fusion inh: -5.9[16.7 µM]; ERAP1 HTS inh: 0.0; PGC1a acetyl inh: 2.7; Cneo AK release: 4.3

What do the screens show for `CN1CCN(C(=O)OC2CC3CC2[C@H]2CCCCN2C3=O)CC1` (stereo not given in full)?
Ecoli rRNA inh: 34.0; FGF22 binding: -0.2; Env fusion inh: -27.7; ERAP1 HTS inh: -3.8

Results for CCc1ccccc1OCC(=O)NNCC(=O)Nc1cccc(C#N)c1 ?
Ecoli rRNA inh: -19.5*; FGF22 binding: 0.0; Env fusion inh: -1.7; ERAP1 HTS inh: -1.4; PGC1a acetyl inh: -2.8; Cneo AK release: -1.8

How did COc1ccccc1NC(=O)Nc1nc(C(N)Cc2ccc(Cl)cc2)cs1 (stereo not given) do in these assays?
Ecoli rRNA inh: -62.1; FGF22 binding: -0.2; Env fusion inh: 64.1*; ERAP1 HTS inh: -3.7; PGC1a acetyl inh: -8.1; Cneo AK release: 0.3

How did O=S(=O)(Nn1cnnc1)c1ccc2ccccc2c1 do in these assays?
Ecoli rRNA inh: 15.2; FGF22 binding: 43.3*; Env fusion inh: 12.8; ERAP1 HTS inh: 3.3; PGC1a acetyl inh: -1.8; Cneo AK release: -0.1

Results for COc1cnc(-c2ccccn2)nc1N(C)C ?
Ecoli rRNA inh: -41.5; FGF22 binding: 0.0; Env fusion inh: -4.6; ERAP1 HTS inh: 14.4; PGC1a acetyl inh: -1.4

How did CCC(C)N(C(=O)COC(=O)c1ccc(=O)n(Cc2ccccc2)n1)C1CCS(=O)(=O)C1 (stereo not given) do in these assays?
Ecoli rRNA inh: 0.3; FGF22 binding: -0.5; Env fusion inh: -43.4; ERAP1 HTS inh: -2.7; PGC1a acetyl inh: 0.5; Cneo AK release: -2.1

Results for C/C(=N\NC(=O)c1cc(-c2ccc(C)s2)[nH]n1)c1ccco1 ?
Ecoli rRNA inh: -35.4*; FGF22 binding: 0.8; Env fusion inh: -44.9; ERAP1 HTS inh: -1.4

Results for COc1ccc(S(=O)(=O)Nc2ccc3c(c2)C(=O)N([C@@H](C)CO)C[C@@H](C)[C@H](CN(C)C(=O)Nc2ccc(F)cc2)OCCCC[C@@H](C)O3)cc1 ?
Ecoli rRNA inh: -0.5; FGF22 binding: 18.3*; Env fusion inh: -61.2[16.7 µM]; ERAP1 HTS inh: 2.0; PGC1a acetyl inh: 8.7; Cneo AK release: -7.1

How did Cc1cccc(Cn2nc(C)c(NC(=O)c3ccc(F)cc3)c2C)c1 do in these assays?
Ecoli rRNA inh: -8.9; FGF22 binding: 0.1; Env fusion inh: 6.0; ERAP1 HTS inh: 0.3; PGC1a acetyl inh: -6.1

Results for CCCCn1nnnc1C(c1cc2ccccc2o1)N1CCCCC1 (stereo not given) ?
Ecoli rRNA inh: -1.7; FGF22 binding: -0.1; Env fusion inh: 31.2; ERAP1 HTS inh: 13.7

Results for Cc1ccc2[nH]c(C)c(/C=C/c3cc[n+](C)cc3)c2c1 ?
Ecoli rRNA inh: 58.0; FGF22 binding: -0.1; Env fusion inh: 59.9*; ERAP1 HTS inh: 16.1; Cneo AK release: 0.6

How did O=C(CSc1nc2ccccc2s1)NCc1cc([N+](=O)[O-])ccc1O do in these assays?
Ecoli rRNA inh: -31.1*; FGF22 binding: 0.2; ERAP1 HTS inh: 0.9; PGC1a acetyl inh: -3.3; Cneo AK release: -19.4

Results for COC(=O)c1ccc(N=Cc2c(C(F)(F)F)[nH]n(C)c2=O)cc1 ?
Ecoli rRNA inh: -3.5; FGF22 binding: 0.6; Env fusion inh: 12.9; ERAP1 HTS inh: -4.2; Cneo AK release: 0.9
